SR-BI HDL uptake – mouse SR-BI HDL lipid transfer inhibition; ldlA[mSR-BI] CHO cells, DiI-HDL uptake fluorescence, 3 h; inhibition, % at 12.5 µM; 320,000 tested, 0.96% active; AID 488896;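 active means mean replicate inhibition of at least 70% and a set share of replicates each scoring 70 or more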;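 further: 0% = median of neutral control wells and 100% = median of positive control wells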
Target sequence (Q61009 whole entry, looked up): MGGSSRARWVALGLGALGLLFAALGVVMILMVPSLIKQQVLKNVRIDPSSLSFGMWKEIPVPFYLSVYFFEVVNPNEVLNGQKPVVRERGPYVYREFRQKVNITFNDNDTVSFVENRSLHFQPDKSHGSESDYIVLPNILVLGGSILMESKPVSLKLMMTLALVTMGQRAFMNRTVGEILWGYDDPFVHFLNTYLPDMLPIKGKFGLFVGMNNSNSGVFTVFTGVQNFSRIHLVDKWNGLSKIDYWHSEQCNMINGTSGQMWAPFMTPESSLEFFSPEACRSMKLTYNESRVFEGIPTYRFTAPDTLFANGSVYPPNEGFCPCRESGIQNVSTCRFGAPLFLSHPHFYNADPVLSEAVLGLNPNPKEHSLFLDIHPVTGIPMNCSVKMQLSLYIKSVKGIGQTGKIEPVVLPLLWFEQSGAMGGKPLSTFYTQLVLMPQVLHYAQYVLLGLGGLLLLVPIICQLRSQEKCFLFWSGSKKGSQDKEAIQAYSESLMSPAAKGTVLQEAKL
dFosB act – enhances mouse delta FosB homodimer DNA binding; P13346; purified delta FosB, TAMRA-CDK5 oligo fluorescence polarization; percent of positive-control signal above neutral wells; activation, % at 25 µM; 340,000 tested, 0.99% active; AID 493131;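 active means mean activation above about 17%, with every replicate also reaching it, limit read from the data, passing the limit was not always enough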
PvdQ acylase – blocks Pseudomonas aeruginosa PvdQ acylase activity; purified PvdQ acylase, fluorescence plate reader; inhibition, % at 10 µM; 340,000 tested, 0.063% active; AID 488965; in the data active means inhibition above about 30%, passing the limit was not always enough;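 further: 0% = vehicle neutral wells and 100% = reference inhibitor wells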
SR-BI DiI-HDL act – SR-BI HDL lipid transfer activation | 320,000 tested, 0.096% active | AID 504775 | CHO ldlA[mSR-BI] cells, DiI-HDL uptake fluorescence, 3 h; 100 = double the neutral-control signal | activation, % at 12.5 µM;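 active means mean replicate activation of at least 60% and every replicate at or above 60%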;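 further: 0% = median plate neutral-control signal and 100% = twice that signal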
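Material: SR-BI-overexpressing, LDLR-lacking CHO cells; schedule: compound exposure 3 h, 37 °C; reagent: DiI-labelled HDL at 10 µg/mL final; technique: bottom-read fluorescence, 550/595 nm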
Ecoli rRNA inh – inhibits bacterial ribosomal RNA function over humanized ribosomes; E. coli WT GFP vs humanized-ribosome RFP mutants, fluorescence, 24 h; stronger effect = lower value; DMSO median 0, no signal -100; 350,000 tested, 1.6% active; GFP signal change (wild-type ribosome), % (concentration not given with the values); AID 720706;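 active means significant combined selectivity score with lowered wild-type GFP, culture density cut under 30%, mutant RFP and density less affected; inactive means any of these conditions unmet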
Xi reactivation – activators of X-chromosome reactivation in mouse fibroblasts; activation, % at 7.58 µM; 360,000 tested, 0.055% active; XiGFP mouse fibroblasts, % GFP-positive cells imaging, 3 d; cells co-treated with 5-aza-dC sensitizer; scaled so ellipticine positive control = 100%;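 active means mean normalized replicate activation at least 10% and every replicate at or above 10%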;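 further: 0% = median of on-plate neutral control wells and 100% = ellipticine 6 µM median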
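Material: SV40-immortalized XiGFP fibroblast cells, line 68-5-11 | Buffer or medium: DMEM containing 5-aza-dC | Dosing: One concentration, pinned | Times: 3 d treatment, 15 min room-temperature fixation | Controls: Ellipticine 6 µM positive control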
Numbers without * were called inactive; ? = inconclusive; . = no result given. Compounds with a hit are over-represented: about 2.6% of the library has one in this group of screens.

SMILES	SR-BI HDL uptake	dFosB act	PvdQ acylase	SR-BI DiI-HDL act	Ecoli rRNA inh	Xi reactivation
CCOc1ccc(N(C)S(=O)(=O)c2cc(-c3cc(C)no3)ccc2OC)cc1	0.4	-8.0	-12.1	-0.4	-37.1*	0.0
COc1ccc(NC(=O)c2cc(CC(C)C)nc3ccccc23)cc1	76.1*	-4.5	-27.7	-76.1	-7.0	0.0
CCCC(=O)N(CCN(Cc1ccccc1)C(=O)CCC)Cc1ccccc1	-32.0	-7.1	-9.0	32.0	.	.
Cc1cc(S(=O)(=O)NCC2CC2)c(Cl)cc1Cl	21.5	2.0	106.9*	-21.5	-12.1	0.0
O=[N+]([O-])/C(C(Cl)=C(Cl)Cl)=C(\Sc1ccccc1)N1CCCCC1	-2.1	0.1	-4.8	2.1	9.4	0.1
O=C(Nc1ccccc1)C1=C[C@H](c2ccc(C(F)(F)F)cc2)C[C@H](OCc2ccc(CO)cc2)O1	.	.	.	.	5.5	0.0
NNC(=O)c1oc2nc(-c3ccccc3)cc(-c3ccccc3)c2c1N	98.0*	-7.7	-14.3	-98.0	-4.0	0.0
COc1ccc(CNC(NC(=O)c2ccccc2)(C(F)(F)F)C(F)(F)F)cc1	-15.1	0.5	-10.4	15.1	-18.9*	0.3
COc1ccc(C(=O)c2cc3ccc(O)cc3oc2=O)cc1	-4.9	-8.4	17.0	4.9	-17.6*	.
C[C@H]1CN([C@@H](C)CO)C(=O)c2c(c3ccccc3n2C)-c2ccccc2CO[C@H]1CN(C)S(=O)(=O)c1ccsc1	.	.	.	.	-6.9	-0.6
CCCCC1OC23CCCCC2C(C#N)(C#N)C1(C#N)C(=N)O3 (stereo unspecified)	-35.4	-48.0	3.3	35.4	13.3	-0.1
CCN(C1CCCCC1)S(=O)(=O)c1c(C)n(C)c(=O)n(C)c1=O	-3.9	3.0	-11.0	3.9	5.1	0.1
Cc1cc(C)c(O)c(CN(C)Cc2cc(Cl)cc(Cl)c2O)c1	112.2*	-5.8	9.4	-112.2	-55.5	-0.1
Cc1nc2c(C)cccc2c(SC(=N)N)c1CC=C(Cl)Cl	-23.5	-3.4	2.3	23.5	-20.9*	-0.1
CC(=O)Nc1cccc(NC(=O)Cc2nc(-c3ccccc3)sc2-c2ccc(C)cc2)c1	60.2	1.6	8.5	-60.2	11.3	0.0
COc1ccc(C(=O)c2ccc(N3CCOCC3)c([N+](=O)[O-])c2)cc1	79.5*	-1.3	-7.3	-79.5	-32.5	0.0
O=C(C[C@H]1CC[C@@H]2NC[C@H](O)COC[C@H]2O1)NCCc1ccncc1	.	.	.	.	5.4	0.0
O=C(COC(=O)c1cc(=O)[nH]c2ccccc12)Nc1cccc(S(=O)(=O)N2CCOCC2)c1	4.4	-10.0	-13.5	-4.4	-17.1*	.
O=C(N/C=N/O)C(c1ccccc1)c1ncc(C(F)(F)F)cc1Cl (stereo unspecified)	-8.5	-16.6	-14.2	8.5	4.0	0.0
O=C(Nc1ccccc1N1CCCC1)C1CC(=O)N(Cc2ccccc2)C1 (stereo unspecified)	-5.3	0.3	-14.2	5.3	-7.2	0.2
CSc1ccc(C(=O)NCC2CCN(C(=O)C(=O)c3cc4ccccc4o3)CC2)cc1	.	.	.	.	-13.7*	0.1
CCOC(=O)/C(=N\Nc1ccccc1[N+](=O)[O-])c1csc(N)n1	77.7*	-1.2	-3.5	-77.7	-26.7*	-0.1
CCOC(=O)c1sc2nc(CSc3ccccc3)nc(NCCN(C)C)c2c1C	-29.0	-1.2	-7.5	29.0	-51.2	0.2
COc1ccc(NS(=O)(=O)c2cccc(C(=O)N/N=C/c3cn(-c4ccccc4)nc3-c3ccc(OC)cc3)c2)cc1	.	11.7	-3.1	.	7.1	-0.1
Cc1ccc(C(=O)Nc2cccc(S(=O)(=O)N3CCOCC3)c2)cc1[N+](=O)[O-]	76.7*	10.4	8.1	-76.6	8.0	.
SMILES	SR-BI HDL uptake	dFosB act	PvdQ acylase	SR-BI DiI-HDL act	Ecoli rRNA inh	Xi reactivation
Cc1ccc(S(=O)(=O)N2CCCCC2)cc1C(=O)OCC(=O)N1c2ccccc2NC(=O)C1(C)C	66.5	12.3	-16.7	-66.5	-3.5	0.0
Cc1c(C(c2ccc(C(=O)O)cc2)c2c(C)n(C)n(-c3ccccc3)c2=O)c(=O)n(-c2ccccc2)n1C	76.2*	-5.6	-14.0	-76.2	10.4	0.1
COCCOC(=O)C1=C(C)NC(=S)NC1c1cccs1 (stereo unspecified)	15.3	-4.5	-6.1	-15.3	8.2	0.1
C/C(CS(=O)(=O)c1ccc(Cl)c(Cl)c1)=N/NC(N)=S	80.8*	-6.0	-14.2	-80.8	-6.0	0.0
Cc1cccc2[nH]c(CN(C)C(=O)CC3C(=O)NCCN3CC(C)(C)C)nc12 (stereo unspecified)	-6.9	-7.2	-8.5	6.9	9.9	0.0
CC1CCN(c2nc(-c3ccncc3)nc3ccccc23)CC1	80.4*	-30.6	8.1	-80.4	.	.
COc1cc(OC)nc(Oc2ccccc2C(=O)Oc2ccc(Cl)cc2)n1	2.9	-11.1	-8.4	-2.9	-14.5	.
COc1ccc(-c2cc3c(=O)n(CC(=O)Nc4cccc(Cl)c4)nc(C)n3n2)cc1	24.6	23.9*	-8.1	-24.6	4.3	0.0
COc1ccc2c(c1)-c1c(sn(-c3ccccc3)c1=S)C(C)(C)N2	41.9	-3.2	-4.4	-41.9	.	0.0
Cc1ccc2nc(C(Cl)(Cl)Cl)nc(N/N=C/c3ccc([N+](=O)[O-])cc3)c2c1	90.7*	3.1	-6.3	-90.7	8.6	0.0
Cc1ccc(-c2ccc([C@H]3[C@@H](CO)N4CCCCN(C(=O)c5ccc(F)cc5)C[C@H]34)cc2)cc1	.	.	.	.	-59.0	0.1
COc1ccccc1NC(=O)c1c(Nc2ccccc2F)sc(C(=O)Nc2cccc(Cl)c2)c1N	74.6*	4.1	5.2	-74.6	.	-0.1
COc1ccc(CCNC(=O)CCCCCNc2nc(=S)[nH]c3ccccc23)cc1OC	-2.0	-4.9	-3.1	2.0	.	-0.1
Oc1ccc(F)cc1-c1cc(-c2ccc3c(c2)OCCO3)n[nH]1	78.6*	-4.8	?	-78.6	.	.
Cc1sc(NC(=O)c2sc3nc4c(C)cccc4cc3c2N)c(C#N)c1C	90.4*	-12.8	-11.1	-90.4	.	.
CCCCC#Cc1ccc(C(=O)NNC(=O)Nc2cc(Cl)cc(Cl)c2)o1	-12.0	4.1	-1.7	12.0	-40.5*	0.0
COc1ccc(Nc2nc(NCc3ccco3)nc(N/N=C/c3ccccc3F)n2)cc1	15.8	0.7	5.9	-15.8	-26.5*	0.0
COc1ccc(CNC(=O)Cc2csc(NC(=O)Nc3ccccc3OC)n2)cc1	46.3	-6.3	3.4	-46.3	-12.4	0.0
